Screening data as filed in PubChem BioAssay.
Hep lipid drop: inhibitors of hepatocyte lipid droplet formation, primary screen, imaging, high-throughput imaging, BODIPY stain. AML12 mouse hepatocytes, oleate lipid droplets. inhibition, % at 6.5 µM. 240,000 compounds, 0.4% hits;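 active = lipid droplet intensity inhibited by at least 50%, with more than 500 cells counted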
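Test system: AML12 hepatocytes (mouse); reagent: oleate loading, 100 µM; dosing: one dose, 6.5 µM compound; incubation: overnight exposure; signal: fluorescence imaging, 20x objective, two fields per well; read-out basis: % inhibition of corrected integrated BODIPY droplet signal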
Yeast superoxide: reduction of superoxide in aged yeast, primary screen, HTS. S. cerevisiae aged cells, superoxide DHE fluorescence; active compounds read low. superoxide response (% of plate mean), % at 10 µM. 330,000 compounds, 0.18% hits. AID 2690, 2010;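 active = superoxide response under a set limit, about three screen SD below normal, cut at about 65% in these data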;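 also: yeast aged for seven days with compound at 30 °C before DHE staining; 100% = average MFI of all compound-treated wells on the plate with controls excluded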
SR-BI DiI inh: inhibitors of SR-BI mediated HDL lipid uptake, primary screen, ldlA[mSR-BI] cells, fluorescence, single point | 320,000 compounds, 0.96% hits | ldlA[mSR-BI] CHO cells, DiI-HDL uptake fluorescence, 3 h | inhibition, % at 12.5 µM;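 active = mean replicate inhibition of at least 70% and a set share of replicates each scoring 70 or more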;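 also: 0% = median of neutral control wells and 100% = median of positive control wells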
SMARCA2 activ: SMARCA2 (BRM) function activators, primary screen, cell-based, luminescence, high throughput. MG213 cells, MMTV-luciferase reporter, dexamethasone, overnight. activation, % at 9.1 µM. 370,000 compounds, 1% hits. AID 652017, 2013; in the data active = activation above about 7.8%;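 also: 0% = vehicle wells and 100% = reference activator wells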
AHR act: AHR activators, primary screen, cell-based, luminescence, luciferase reporter, human. Aryl hydrocarbon receptor (Homo sapiens), P35869. AHR-responsive luciferase reporter cells. activation, % at 5 µM. 320,000 compounds, 2.5% hits. AID 2796, 2010; in the data active = activation above about 47%;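 also: 0% = vehicle wells and 100% = reference agonist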
SR-BI uptake up: activators of SR-BI mediated DiI-HDL uptake, primary screen, ldlA[mSR-BI] CHO cells, DiI fluorescence; 3 h; 100 = double the neutral-control signal; activation, % at 12.5 µM; 320,000 compounds, 0.096% hits; AID 504775, 2011;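 active = mean replicate activation of at least 60% and every replicate at or above 60%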;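 also: 0% = median plate neutral-control signal and 100% = twice that signal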
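System: LDL receptor-deficient CHO ldlA cells overexpressing murine SR-BI | Timing: 3 h uptake period with compound, 37 °C | Medium: HEPES-buffered (25 mM, pH 7.4) F12 plus 0.5% BSA | Dosing: Single-point compound dose | Signal: Bottom-read fluorescence, 550/595 nm | Read-out: Retained DiI signal reflecting DiI-HDL uptake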
AHR act cf: AHR activators, confirmation, cell-based, luminescence, luciferase reporter, human. shares compounds with AHR act. 2,300 compounds, 87% hits. AID 2845, 2010. human cells, AHR-responsive luciferase reporter. activation, % at 9 µM; in the data active = activation above about 49%;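 also: HepG2 hepatoma cells carrying a DRE-driven firefly luciferase reporter; 0% = vehicle wells and 100% = reference agonist wells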
PXR act counter: human PXR activators, counter-screen for AHR activator project, cell-based, luciferase luminescence; activation, % at 11.6 µM; cell-based PXR reporter; shares compounds with AHR act; 2,300 compounds, 88% hits; in the data active = activation above about 11%;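 also: human hepatoma DPX-2 cells expressing full-length human PXR; 0% = DMSO and 100% = reference agonist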
Target sequence (O75469 whole entry, looked up): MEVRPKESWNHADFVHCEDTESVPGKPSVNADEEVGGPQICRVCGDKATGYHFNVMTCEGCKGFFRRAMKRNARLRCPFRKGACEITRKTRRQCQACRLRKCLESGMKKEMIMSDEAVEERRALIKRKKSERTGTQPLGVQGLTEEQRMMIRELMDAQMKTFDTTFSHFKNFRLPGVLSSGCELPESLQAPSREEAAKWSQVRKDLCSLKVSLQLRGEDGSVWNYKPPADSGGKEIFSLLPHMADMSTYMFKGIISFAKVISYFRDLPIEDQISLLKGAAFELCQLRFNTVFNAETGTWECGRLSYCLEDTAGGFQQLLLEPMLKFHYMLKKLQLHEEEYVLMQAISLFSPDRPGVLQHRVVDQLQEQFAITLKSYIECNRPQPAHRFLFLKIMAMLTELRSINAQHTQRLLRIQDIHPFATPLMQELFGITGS
Numbers without * were called inactive; x = no result given. Shown are actives, neighbours in structure and some others; about 4.3% of the full set was active somewhere.

SMILES	Hep lipid drop	Yeast superoxide	SR-BI DiI inh	SMARCA2 activ	AHR act	SR-BI uptake up	AHR act cf	PXR act counter
CC(C)(C)c1ccc(CNC(=O)c2ccc3c(c2)NC(=O)CO3)cc1	2	96	1	0	7	-1	x	x
Cc1ccc(-c2nc3cccnc3s2)cc1NC(=O)c1ccco1	x	99	36	3	42	-36	x	x
NC(=O)c1c(NC(=O)c2ccc(F)cc2)sc2c1CCC2	8	96	13	7	174*	-13	100*	37*
CCOc1ccc(-c2nc(N)nc(C)c2-c2ccc(Cl)cc2)c(O)c1	x	91	21	1	90*	-21	79*	39*
CC1CCN(C(=O)c2ncn3c2C(=O)NC[C@@H]3C)CC1	x	x	x	0	x	x	x	x
O=C(NNC(=O)c1ccc(Cl)cc1Cl)c1ccncc1	-1	121	-22	-2	2	22	x	x
O=c1cc(-c2ccco2)oc2c1ccc1ccccc12	9	94	17	-2	79*	-17	61*	25*
Clc1ccc(-c2cc(-c3nnc4sc(Cc5cccs5)nn34)[nH]n2)cc1	x	x	x	-2	x	x	x	x
CCOC(=O)C1=CCN(S(=O)(=O)c2ccc(Br)cc2)C1c1cccc(Cl)c1 (stereo unspecified)	x	x	x	1	x	x	x	x
Cc1ccnc(SCC(=O)c2ccc(Br)cc2)c1C#N	-10	91	1	3	125*	-1	125*	93*
C=C(C)CNC(=S)N/N=C\c1ccc2c(c1)OCO2	x	83	-24	3	82*	24	64*	67*
O=C(CN(c1ccc(F)cc1)S(=O)(=O)c1ccc2c(c1)OCCO2)Nc1ccc2c(c1)OCO2	-24	77	x	5	101*	x	52*	72*
CON/C=C(\C=Nc1ccc(F)cc1)c1ncc(C(F)(F)F)cc1Cl	10	103	42	1	89*	-42	94*	23*
CC(C)N1Cc2nnn(Cc3ccccc3)c2-c2cc(N3CCCC3)ccc2S1(=O)=O	x	x	x	-2	x	x	x	x
CC(=O)N1c2ccccc2C(C)=NCC1C(=O)NC1CCCCC1 (stereo unspecified)	x	x	x	-1	x	x	x	x
O=c1cc(-c2ccc([N+](=O)[O-])cc2)nc2cc(-c3ccc(Cl)cc3)[nH]n12	4	120	x	x	1	x	x	x
Cc1ccc(NC(=O)OC2CC3CC2[C@H]2CCCCN2[C@H]3C)cc1 (stereo partly specified)	x	x	x	-2	x	x	x	x
O=C1c2ccccc2C(=O)N1c1ccc(Cl)cc1	-13	98	x	x	88*	x	62*	13*
Cc1[nH]n(-c2ccccc2)c(=O)c1N=Nc1ccccc1C(=O)N1CCOCC1	x	101	0	3	-2	0	x	x
O=C(N[C@H](C(=O)N1CCC[C@H]1C(=O)NCCc1ccccc1Cl)c1ccccc1)c1cccs1	x	x	x	1	x	x	x	x
CN=C(Nc1ccc(Cl)cc1)c1ccc(C(F)(F)F)cc1	x	98	-2	1	85*	2	98*	45*
CN=C(Nc1ccc(Cl)cc1)c1cccc(C(F)(F)F)c1	x	98	25	2	84*	-25	89*	56*
O=c1[nH]c(SCc2ccccc2Cl)nc2c1cnn2-c1ccccc1	21	104	2	-2	117*	-2	77*	105*
CCN(CC)C(=O)CCSc1nnc(-c2ccncc2)o1	-1	100	-8	-2	2	8	x	x
N#Cc1c(-c2ccccc2)cc2nc3ccccc3n2c1N	-19	94	11	2	85*	-11	88*	31*
SMILES	Hep lipid drop	Yeast superoxide	SR-BI DiI inh	SMARCA2 activ	AHR act	SR-BI uptake up	AHR act cf	PXR act counter
O=S(=O)(NNc1ncc(C(F)(F)F)cc1Cl)c1ccc(F)cc1F	x	144	4	-4	114*	-4	103*	x
Oc1ccc(C[C@H]2CN([C@@H](Cc3ccc(O)cc3)CN3CCC[C@@H]3CN3C(=S)NC[C@@H]3Cc3ccccc3)C(=S)N2CCc2ccccc2)cc1	x	x	x	-1	x	x	x	x
Cc1nc(NCCc2ccc(F)cc2)c2nnn(Cc3ccccc3)c2n1	x	103	4	4	1	-4	x	x
CCOC(=O)c1cccc(-c2cc(C(C)=O)c3n(c2=O)CCC3)c1	x	x	x	-2	x	x	x	x
Cc1cc([N+](=O)[O-])ccc1NC(=O)c1cncc(Br)c1	-8	100	7	-2	1	-7	x	x
CC[C@]1(c2ccc(C)cc2)C(=O)N(C(=O)OC(C)C)N1C(=O)OC(C)C	x	x	x	-3	x	x	x	x
Cc1cccc(C2=CC(=O)CC(C)(C)C2=O)c1	x	x	x	-1	x	x	x	x
O=C(CCNS(=O)(=O)c1ccc(Br)cc1)NCCc1ccc(Cl)cc1	-8	89	-11	-1	1	11	x	x
Clc1nc2ccccc2cc1/C=N/Nc1nc2ccccc2[nH]1	12	96	10	5	83*	-10	73*	21*
CC(=O)N1CC(C(=O)Nc2ccc3c(c2)OCO3)Oc2ccccc21 (stereo unspecified)	x	111	8	-2	102*	-8	121*	34*
CCCN1C(=O)c2cc(C(=O)Nc3ccccc3OC)ccc2C1Nc1ccccc1OC (stereo unspecified)	6	108	x	0	94*	x	65*	72*
S=c1[nH]c(-c2ccccc2)cn1/N=C/c1cccnc1	-2	103	x	-1	82*	x	102*	17*
COc1ccccc1CNC(=O)CNC(=O)N1CC(=O)Nc2ccccc21	4	82	0	1	5	0	x	x
COP(=O)(O)CCOCCC(CC(C)C)NC(=O)OCc1ccccc1 (stereo unspecified)	x	x	x	-2	x	x	x	x
C=CCN1[C@@H](C)COc2cc(N3CCCC3)ccc2S1(=O)=O	x	x	x	0	x	x	x	x
CCOc1ccc(NC(=S)NC(=O)c2c(Cl)c(C)nn2C)c([N+](=O)[O-])c1	-32	85	-22	1	1	22	x	x
Clc1ccc2c(NCc3cccs3)ncnc2c1	x	95	30	-5	22	-30	x	x
COc1ccc(CNC(=O)CN(C(=O)c2csnn2)c2ccccc2F)cc1	-4	101	-7	-3	5	7	x	x
O=c1cc(-c2ccccc2)oc2ccc(Br)cc12	x	86	-15	7.8*	99*	15	80*	39*
COC(=O)c1ccc2c(c1)C(=O)/C(=C/c1ccc(C)cc1)O2	-1	74	6	-1	4	-6	x	x
